Sampled rows, rich in hits. Any-hit rate of the full collection: about 2.6%.
SENP7 inh = inhibitors of human SENP7 protease. recombinant SENP7, Z-RLRGG-aminoluciferin luminescence, 40 min. inhibition, % at 5 µM. Q9BQF6. 330,000 tested, 1.5% active;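 active = inhibition above about 50% at the single test dose, limit read from the data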;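 note: plate controls were DMSO with enzyme for no effect and no enzyme buffer wells for full effect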
SENP6 block = SENP6 protease inhibition | Recombinant SENP6 catalytic domain, aminoluciferin luminescence | inhibition, % at 10 µM | 330,000 tested, 1.8% active | Q9GZR1;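 active = inhibition above about 50% at the single tested dose, limit read from the data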;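 note: plate controls were DMSO wells with enzyme for no effect and DMSO wells lacking enzyme for full effect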
SENP8 block-1 = blocks the human protease SENP8. inhibition, % at 10 µM. Q96LD8. 330,000 tested, 1.2% active. AID 2540. purified SENP8, Z-RLRGG-aminoluciferin cleavage, luminescence; in the data active = inhibition above about 50%
Target sequence (Q96LD8 whole entry, looked up): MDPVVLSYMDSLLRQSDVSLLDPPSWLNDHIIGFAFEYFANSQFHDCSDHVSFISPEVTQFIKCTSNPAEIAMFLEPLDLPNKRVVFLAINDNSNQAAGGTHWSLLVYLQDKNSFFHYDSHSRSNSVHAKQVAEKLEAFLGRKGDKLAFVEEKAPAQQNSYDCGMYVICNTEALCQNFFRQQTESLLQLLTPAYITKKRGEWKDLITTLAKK
SENP8 block-2 = blocks human SENP8 cleavage of Nedd8 substrate. Q96LD8. recombinant SENP8, Nedd8 substrate fluorescence. inhibition, % at 20 µM. 360,000 tested, 0.64% active. AID 602440; in the data active = inhibition mostly above about 40%, no sharp cut-off; inactive = mostly below about 27%
Platelet DG rel = modulates dense granule release in human platelets. human platelet-rich plasma, SFLLRN dense granule ATP release, luminescence. inhibition, %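 (compounds screened at 7.5 µM in platelet-rich plasma)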. 300,000 tested, 0.22% active. AID 1663;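 active = mean replicate score, as percent of positive control, at or above 50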
SENP1 FRET inh = blocks the human SENP1 SUMO protease catalytic domain. Q9P0U3. recombinant SENP1 catalytic domain, CyPet-SUMO1-YPet FRET cleavage. inhibition, % at 10 µM. 360,000 tested, 0.21% active. AID 624204;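 active = inhibition at least 30% at 10 µM, raw YFP signal under a set limit, fluorescence ratio 0.5 to 1.5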;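 note: 0% = enzyme with DMSO and 100% = no enzyme wells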
Target sequence (Q9P0U3 419-644 limits assumed): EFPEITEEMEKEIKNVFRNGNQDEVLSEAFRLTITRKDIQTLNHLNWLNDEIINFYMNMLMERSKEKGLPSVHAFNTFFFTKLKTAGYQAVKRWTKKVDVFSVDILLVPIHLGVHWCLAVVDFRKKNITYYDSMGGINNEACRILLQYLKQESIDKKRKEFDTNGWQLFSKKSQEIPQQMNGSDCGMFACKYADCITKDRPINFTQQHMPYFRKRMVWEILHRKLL
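Compound: 10 µM single point, 0.5% DMSO; Test system: hSENP1 catalytic domain, recombinant; Timing: 50 min reaction at room temperature; Technique: FRET, CFP and YFP emission; Control set: no-enzyme wells low, DMSO-plus-enzyme wells high control.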
SENP8 conf = human SENP8 inhibition, confirmed. shares compounds with SENP7 inh. Recombinant SENP8, Z-RLRGG-aminoluciferin luminescence, 60 min. inhibition, % at 12.5 µM. 6,200 tested, 40% active. AID 488912;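 active = mean inhibition across replicates above about 50%, limit read from the data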
SENP6 conf = confirmation of human SENP6 protease inhibitors; shares compounds with SENP7 inh; recombinant SENP6, Z-RLRGG-aminoluciferin luminescence; inhibition, % at 12.5 µM; 6,200 tested, 58% active
SENP7 confirm = confirmation of human SENP7 protease inhibitors. shares compounds with SENP7 inh. 6,200 tested, 69% active. inhibition, % at 12.5 µM. recombinant SENP7, Z-RLRGG-aminoluciferin luminescence, 40 min. AID 488917
Casp3 SENP sel = caspase-3 inhibition (SENP selectivity assay); inhibition, % at 12.5 µM; 6,200 tested, 60% active; shares compounds with SENP7 inh; AID 488918; purified caspase-3, Z-DEVD-aminoluciferin luminescence, 60 min;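 active = mean inhibition above about 50%, limit read from the data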;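 note: plate controls were enzyme with DMSO for no effect and wells without caspase-3 for full effect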
Target sequence (P42574 28-227 limits assumed): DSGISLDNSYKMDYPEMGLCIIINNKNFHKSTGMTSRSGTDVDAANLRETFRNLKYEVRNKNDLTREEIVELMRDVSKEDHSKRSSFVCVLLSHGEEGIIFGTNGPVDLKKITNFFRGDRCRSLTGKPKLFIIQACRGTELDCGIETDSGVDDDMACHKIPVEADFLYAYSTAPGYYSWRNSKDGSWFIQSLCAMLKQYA
SENP luc ctr = luminescence interference (SENP counter-screen) | shares compounds with SENP7 inh | Pre-incubated SENP8/Z-RLRGG-aminoluciferin, luciferase luminescence interference | inhibition, % at 12.5 µM | 6,200 tested, 39% active;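 active = mean inhibition above about 50% when retested at one dose, limit read from the data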;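 note: plate controls were DMSO wells with completed reaction for no effect and substrate without enzyme for full effect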
Active calls of the source: *; . = no result shown.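 Rule for the calls, unless noted: active = mean inhibition above about 50% in the one-dose retest (limit read from the data); inactive = the rest.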

SMILES | SENP7 inh | SENP6 block | SENP8 block-1 | SENP8 block-2 | Platelet DG rel | SENP1 FRET inh | SENP8 conf | SENP6 conf | SENP7 confirm | Casp3 SENP sel | SENP luc ctr
CCN1CCN(CCOCCOc2ccccc2-c2ccccc2)CC1 | -1 | -8 | -10 | . | -3 | . | . | . | . | . | .
O=C(N/N=C/c1cccnc1)c1[nH]ncc1Br | 26 | -9 | 1 | -1 | 16 | 3 | . | . | . | . | .
CCOC(=O)c1c(NC(=O)CN2CCN(c3ccc(Cl)cc3)CC2)sc(C)c1C | 55* | -15 | -9 | -18 | -11 | -1 | -1 | 5 | 8 | 4 | 2
Cn1ncc(N=Cc2ccccc2[N+](=O)[O-])c1C(N)=O | -9 | -7 | -1 | -5 | -13 | 2 | . | . | . | . | .
O=C(NC(=S)Nc1ccc(N2CCCCC2)cc1)c1cccs1 | 3 | 17 | 15 | 18 | -5 | 3 | . | . | . | . | .
C=CCn1c(O)c(N=NC(=S)Nc2ccccc2F)c2ccccc21 | -2 | 9 | -6 | 23 | 4 | 6 | . | . | . | . | .
O=C(c1ccccc1)N1CCN(C(=O)c2cccnc2)CC1 | -4 | 2 | 9 | 8 | 3 | 1 | . | . | . | . | .
Cc1ccnc(NC(=O)Nc2ccc3c(c2)OCO3)c1 | 70* | 36 | -9 | 7 | 7 | 3 | 9 | 10 | 12 | 14 | -4
CC1(C)Cc2c(sc(NC(=O)Nc3ccccc3)c2C(N)=O)CO1 | 53* | 68* | 56* | -84 | 12 | -17 | -3 | 52* | 80* | 52* | 33
CCCc1nc2sc3c(=O)n(N)cnc3c2c2c1CCCC2 | 1 | 8 | -1 | -54 | 2 | 3 | . | . | . | . | .
Cc1cc(C)nc(N/N=C/c2cccc([N+](=O)[O-])c2)n1 | 0 | -8 | 5 | 20 | 11 | 2 | . | . | . | . | .
O=C(N/N=C/c1ccc(-c2ccccc2[N+](=O)[O-])o1)c1cncc(Br)c1 | 9 | 33 | 26 | 2 | 1 | -7 | . | . | . | . | .
O=C(NCc1ccccc1)c1cc(-c2ccncc2)nc2ccc(S(=O)(=O)N3CCOCC3)cc12 | -7 | -3 | 8 | 27 | 26 | 1 | . | . | . | . | .
c1ccc(C2=NNC(=NC3CC3)SC2)cc1 | 93* | 93* | 94* | 10 | 32 | 1 | 96* | 97* | 102* | 98* | 95*
Cc1csc(N/N=C/c2ccc(O)c([N+](=O)[O-])c2)n1 | 25 | 69* | 55* | 12 | 11 | 2 | 12 | 89* | 50 | 3 | 2
Cc1c(N=Cc2c(O)n(C)c(=O)c3ccccc23)c(=O)n(-c2ccccc2)n1C | 41 | 52* | 10 | -48 | 0 | -32 | -19 | -9 | -1 | 0 | -5
O=c1oc(CCCO)cc2ccc(/C=C/c3cccc([N+](=O)[O-])c3)cc12 | 61* | 21 | 2 | -24 | . | -4 | 8 | 17 | 30 | 30 | 4
Cc1ccc(C)c(NC(=O)c2ccc3ccccc3n2)c1 | 97* | 97* | 91* | 24 | 20 | 2 | 82* | 16 | 35 | 67* | 16
O=C(CCN1C(=O)S/C(=C\c2ccc(F)cc2)C1=O)Nc1ccc(C(=O)O)c(O)c1 | 60* | 82* | 75* | -7 | 9 | 4 | 85* | 80* | 81* | 44 | 79*
Clc1ccccc1-c1nnc(-c2ccccc2Cl)o1 | -1 | 83* | 77* | 21 | -1 | -3 | 79* | 83* | 94* | 69* | 50*
N#Cc1c(SCc2ccc(Cl)cc2)sc(C(=O)c2ccccc2)c1N | -1 | 8 | 0 | -41 | -22 | -11 | . | . | . | . | .
O=c1cc(COc2ncnc3ccccc23)nc2sccn12 | -3 | -7 | -8 | -11 | 1 | 1 | . | . | . | . | .
Cc1ccccc1Cn1nnc(-c2ccc(C(=O)O)cc2)n1 | 0 | -9 | -9 | 0 | 0 | 0 | . | . | . | . | .
O=c1cc(-c2ccc(O)cc2)oc2ccc(O)cc12 | 30 | 51* | 19 | -278 | 3 | -13 | 12 | 20 | 61* | 45 | 45
Nc1cccc(-c2nc3ccc(N)cc3s2)c1 | 98* | 97* | 94* | -403 | 76* | -78 | 98* | 98* | 102* | 97* | 96*
SMILES | SENP7 inh | SENP6 block | SENP8 block-1 | SENP8 block-2 | Platelet DG rel | SENP1 FRET inh | SENP8 conf | SENP6 conf | SENP7 confirm | Casp3 SENP sel | SENP luc ctr
COc1ccc(NCc2ccc([N+](=O)[O-])s2)cc1 | 5 | 20 | -1 | 30 | -2 | 7 | . | . | . | . | .
CCOc1ccc(-n2c(=O)[nH]cc(C(=O)N3CCc4ccccc43)c2=O)cc1 | -3 | -23 | -6 | 18 | 3 | 0 | . | . | . | . | .
Cc1ccc(C2=NNC(c3cccc(F)c3)S2)cc1 (stereo not given) | 95* | 89* | 87* | -166 | -1 | 1 | 46 | 51* | 45 | 51* | 10
O=C(NCc1ccccc1)c1cc2ccc(O)cc2oc1=O | 96* | 95* | 97* | -489 | 19 | -28 | 98* | 98* | 102* | 98* | 97*
COc1cc(NC(=O)c2ccc(N3CCCC3=O)cc2)cc(OC)c1 | 72* | 70* | 60* | 25 | . | 2 | 46 | 61* | 73* | 84* | 56*
CCc1ccccc1NC(=O)C1CCCN1S(=O)(=O)c1ccc2c(c1)n(C)c(=O)c(=O)n2C (stereo not given) | 2 | 13 | -4 | -64 | 2 | 1 | . | . | . | . | .
Cc1nn(-c2ccccc2Cl)c(Cl)c1/C=N/Nc1nc2ccccc2s1 | 81* | 34 | 5 | -45 | 17 | -4 | -9 | -4 | -7 | -4 | 6
Cc1ccc(NC(=O)c2cnccn2)cc1C | 71* | 69* | 39 | 12 | 10 | 1 | 66* | 61* | 83* | 84* | 63*
COc1cc(CN(CC2CCCO2)C(=O)c2cccs2)cc(OC)c1OC (stereo not given) | 78* | 12 | -3 | 14 | -1 | 2 | -5 | -6 | -8 | 2 | 6
CCOC(=O)Nc1ccc2c(c1)N(C(=O)CN(CC)CC)c1ccccc1CC2 | -8 | 3 | -3 | 3 | 0 | 3 | . | . | . | . | .
CCOC(=O)Nc1ccc(NCc2ccc(F)cc2)nc1N | 47 | 68* | 58* | -384 | . | -29 | 8 | 36 | 16 | 4 | 2

Compound activity (PubChem)
